Data published in PubChem BioAssay.
Active and inactive are the calls of the source.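 The calls were made as follows, unless noted: active = viability at or below 30% in both replicate assays; inconclusive = viability at or below 30% in just one of the two assays; inactive = the rest.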

What was measured:
[1] = HUVEC growth inhibition – cell-based, human, primary screen (AID 575); conditions: HUVEC proliferation, CellTiter-Glo luminescence, 72 h; at 10 µM; stronger effect = lower value;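 also: 100% = median of untreated cell wells with 0.1% DMSO on each plate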
Procedure, shortened: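 material = primary HUVEC, no more than 12 passages | input = 1250 cells per well | controls = vehicle and MePR control wells | measured by = CTG luminescence | times = 72 h compound incubation | format = collagen-coated 384-well format | read-out = % viability vs DMSO wells | doses = single 10 µM dose, 0.1% DMSO, from 5x medium stock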

[2] = growth inhibitors of H69AR lung tumor, primary screen, human, duplicate replicates (AID 580;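 active = viability at or under a set limit in both replicates, limit being median viability minus 3 SD, cut at about 48% in these data, passing the limit was not always enough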;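 also: 100% = mean luminescence of untreated wells and 0% = no signal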); conditions: H69AR lung tumor cells viability, ATP luminescence, 72 h; at 10 µM; stronger effect = lower value
[3] = reversal of MRP1-mediated doxorubicin resistance, pilot screen, H69AR cells, doxorubicin co-treatment (AID 601;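 active = viability loss from added drug above about 55%, and viability with drug at most 40%, in both replicates, limit read from the data, passing the limit was not always enough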); conditions: CellTiter-Glo, 72 h, at 10 µM; for differential viability (reversal): stronger effect = higher value
[4] = 384-well plate pilot, post-Golgi transport modulator project, inhibition of yeast transport mutant growth (AID 636; in the data active = inhibition above about 31%); conditions: absorbance 615 nm, about 18 h, stronger effect = higher value
[5] = growth suppression of yeast trafficking mutant, preliminary HTS, modulators of trafficking downstream of Golgi apparatus project, 1536-format plate, OD 615 nm (AID 637; in the data active = inhibition above about 30%); conditions: yeast transport mutant growth, absorbance 615 nm, 18 h; stronger effect = higher value
[6] = H69AR cells + 2 uM doxorubicin, measured here: viability with 2 uM doxorubicin, stronger effect = lower value
[7] = H69AR cells, compound alone cytotoxicity

SMILES	viability [1]	viability [2]	differential viability (reversal) ([3]; H69AR cells + 2 uM doxorubicin)	viability [3, 6]	viability [3, 7]	inhibition [4]	inhibition [5]
Cc1cccc(-n2ncc3c(NCc4ccccn4)ncnc32)c1	97.5% (inactive)	89.6% (inactive)	1.75% (inactive)	87.8%	89.6%	-1.17% (inactive)	-4.6% (inactive)
Cc1nc(NCc2ccccn2)c2ccccc2n1	71% (inactive)	104% (inactive)	16.4% (inactive)	87.9%	104%	2.08% (inactive)	2.7% (inactive)
Cc1ccc2nsnc2c1S(=O)(=O)N1CCN(Cc2ccc3c(c2)OCO3)CC1	91% (inactive)	91% (inactive)	1.65% (inactive)	89.3%	91%	-3.03% (inactive)	2.86% (inactive)
CN(CC(=O)Nc1ccncc1)S(=O)(=O)c1ccccc1	110% (inactive)	95.8% (inactive)	11.9% (inactive)	83.9%	95.8%	-7.63% (inactive)	-0.63% (inactive)
CCSc1nnc(NC(=O)c2cc(C)oc2C)s1	85% (inactive)	99.7% (inactive)	12.6% (inactive)	87.1%	99.7%	-3.55% (inactive)	3.33% (inactive)
CC(NC(=O)OCc1ccccc1)C(=O)N1CC(O)CC1C(=O)O (stereo not given)	82.5% (inactive)	98.5% (inactive)	17.6% (inactive)	81%	98.5%	-0.39% (inactive)	-1.59% (inactive)
O=C(NCc1ccc(F)cc1)c1cc(-c2ccco2)on1	93.4% (inactive)	92.5% (inactive)	-8.09% (inactive)	101%	92.5%	-2.89% (inactive)	-5.56% (inactive)
CCCCn1c(SCc2cccnc2)nc2c1c(=O)n(C)c(=O)n2C	121% (inactive)	92.8% (inactive)	13.7% (inactive)	79.2%	92.8%	-7.76% (inactive)	-2.86% (inactive)
Cn1c(Cc2csc(N)n2)nnc1SCC(=O)NC1CCCCC1	112% (inactive)	96.8% (inactive)	-5.84% (inactive)	103%	96.8%	0.92% (inactive)	-0.63% (inactive)
O=C(CCNC(=O)c1ccc(Br)o1)NC1CCCC1	87% (inactive)	95.1% (inactive)	16.9% (inactive)	78.2%	95.1%	-4.4% (inactive)	4.29% (inactive)
CCCn1nc(CC(=O)O)c2ccccc2c1=O	98.2% (inactive)	103% (inactive)	8.11% (inactive)	94.7%	103%	-6.27% (inactive)	-3.02% (inactive)
CCOC(=O)C1CCCN(c2nc3ccccc3nc2C(C#N)C(=O)NCc2ccccc2)C1 (stereo not given)	80.6% (inactive)	86.2% (inactive)	0.385% (inactive)	85.8%	86.2%	-3.95% (inactive)	-1.27% (inactive)
O=c1oc(-c2ccco2)nc2ccccc12	92.6% (inactive)	91% (inactive)	4.72% (inactive)	86.2%	91%	-0.78% (inactive)	-2.22% (inactive)
Cc1ccc(-c2nnnn2CS(=O)(=O)c2ccccc2)cc1	86.7% (inactive)	96.4% (inactive)	5.26% (inactive)	91.1%	96.4%	-2.08% (inactive)	-2.22% (inactive)
O=C(Nc1ccccc1C(=O)N1CCOCC1)C1CCC(=O)N1C1CCCC1 (stereo not given)	108% (inactive)	95% (inactive)	-0.755% (inactive)	95.7%	95%	-8.8% (inactive)	-3.97% (inactive)
COc1ccc(N2CCN(C(=O)CSc3ncnc4c3cnn4-c3ccccc3C)CC2)cc1	55.5% (inactive)	68.6% (inactive)	-7.28% (inactive)	75.8%	68.6%	0.53% (inactive)	16% (inactive)
O=C(NCC1CCCO1)c1cccc(N2CCCC2=O)c1 (stereo not given)	90% (inactive)	90.2% (inactive)	-0.795% (inactive)	91%	90.2%	-5.47% (inactive)	1.9% (inactive)
O=C(Cn1c(=O)[nH]c2ccsc2c1=O)N1CCN(c2ccc(F)cc2)CC1	91% (inactive)	87.2% (inactive)	1.24% (inactive)	86%	87.2%	-1.84% (inactive)	4.6% (inactive)
N#Cc1c(-c2ccccc2)nc(N2CCCCCC2)[nH]c1=O	91.5% (inactive)	88.2% (inactive)	-3.53% (inactive)	91.7%	88.2%	-4.8% (inactive)	-3.02% (inactive)
CC(=O)NC(Cc1ccc(C)cc1)C(=O)NC1CCN(C(=O)c2cnccn2)CC1 (stereo not given)	110% (inactive)	93.3% (inactive)	2.21% (inactive)	91.1%	93.3%	-2.93% (inactive)	2.22% (inactive)

SMILES	viability [1]	viability [2]	differential viability (reversal) ([3]; H69AR cells + 2 uM doxorubicin)	viability [3, 6]	viability [3, 7]	inhibition [4]	inhibition [5]
Cc1c(NC(=O)c2cnn3c2NC(c2ccco2)CC3C(F)(F)F)c(=O)n(-c2ccccc2)n1C (stereo not given)	81.5% (inactive)	103% (inactive)	15.8% (inactive)	87%	103%	-2.47% (inactive)	3.65% (inactive)
CC1CN(c2nc3ccccc3nc2C(C#N)C(=O)NCc2ccc3c(c2)OCO3)CC(C)O1 (stereo not given)	84.6% (inactive)	91.2% (inactive)	-5.39% (inactive)	96.6%	91.2%	-4.93% (inactive)	4.76% (inactive)
CCCC(=O)N1CCN(c2ccc(NC(=O)c3ccc(Br)o3)cc2)CC1	125% (inactive)	104% (inactive)	3.6% (inactive)	101%	104%	1.58% (inactive)	-2.22% (inactive)
CCOC(=O)Cc1nnc(NC(=O)CSc2nnc3c4ccccc4n(C(C)C)c3n2)s1	83.9% (inactive)	75.6% (inactive)	0.7% (inactive)	74.9%	75.6%	-0.91% (inactive)	-1.43% (inactive)
Nc1ccc(Sc2nnnn2-c2ccccc2)c(Cl)c1	101% (inactive)	92% (inactive)	-9.96% (inactive)	102%	92%	-6.32% (inactive)	-2.06% (inactive)
Cc1cc(N2C(=O)C(=O)/C(=C(/O)c3ccc(F)cc3)C2c2ccc(F)cc2)no1 (stereo not given)	78.3% (inactive)	91.3% (inactive)	3.5% (inactive)	87.8%	91.3%	-5.47% (inactive)	5.08% (inactive)
CCc1c(C)nc(N)n2c(SCC(=O)N3CCCc4ccccc43)nnc12	107% (inactive)	100% (inactive)	11.3% (inactive)	89.1%	100%	-3.29% (inactive)	-0.32% (inactive)
CCN(CC)c1ccc2c(c1)C(=O)N(C)C2=O	71.6% (inactive)	84.6% (inactive)	2.22% (inactive)	82.4%	84.6%	-0.66% (inactive)	1.9% (inactive)
COc1ccc(NC(=O)CSc2nnc(-c3ccncc3)n2CC2CCCO2)c(OC)c1 (stereo not given)	89.2% (inactive)	104% (inactive)	5.88% (inactive)	97.7%	104%	-6.36% (inactive)	4.13% (inactive)
CC(C)(C)C1CCc2c(sc3c2C(=O)NC(c2ccco2)N3)C1 (stereo not given)	72.5% (inactive)	88.5% (inactive)	-10.4% (inactive)	98.9%	88.5%	1.97% (inactive)	-0.16% (inactive)
CC(=O)Nc1ccc(S(=O)(=O)N(CC(=O)O)Cc2ccccc2)cc1	93.7% (inactive)	97.7% (inactive)	-6.14% (inactive)	104%	97.7%	-2.47% (inactive)	7.14% (inactive)
Cn1c(SCc2c(F)cccc2Cl)nnc1-c1cccs1	112% (inactive)	87.9% (inactive)	10.2% (inactive)	77.6%	87.9%	-1.33% (inactive)	-5.87% (inactive)
O=C(O)C1CC=CCC1C(=O)Nc1cccc(C(=O)N2CCCCC2)c1 (stereo not given)	107% (inactive)	91.9% (inactive)	7.67% (inactive)	84.2%	91.9%	-5.2% (inactive)	9.21% (inactive)
Cc1cccc2cc(C(c3nnnn3C(C)(C)C)N3CCN(C(=O)c4ccco4)CC3)c(=O)[nH]c12 (stereo not given)	86.4% (inactive)	79.3% (inactive)	-3.69% (inactive)	83%	79.3%	-6.32% (inactive)	0% (inactive)
O=C(CCN1CCOCC1)Nc1ccc2c(c1)CCC2	79.7% (inactive)	93.7% (inactive)	6.83% (inactive)	86.8%	93.7%	-5.26% (inactive)	-4.13% (inactive)
Nc1cc(C(=O)O)ccc1Nc1ccccc1	86.8% (inactive)	111% (inactive)	11.5% (inactive)	99.8%	111%	-5.06% (inactive)	2.38% (inactive)
CCc1ccc(NC(=O)c2cc(-c3ccco3)on2)cc1	75.1% (inactive)	91.3% (inactive)	-16.3% (inactive)	108%	91.3%	-1.45% (inactive)	-4.6% (inactive)
COC(=O)c1ccc(CSc2nc3ccccc3c(=O)n2Cc2ccco2)o1	81.2% (inactive)	84.4% (inactive)	-7.85% (inactive)	92.3%	84.4%	-4.94% (inactive)	-1.11% (inactive)
CC(C)c1ccc(NC(=O)C2CC(=O)N(C(C)C)C2)cc1 (stereo not given)	89.2% (inactive)	90.8% (inactive)	3.6% (inactive)	87.3%	90.8%	-2.34% (inactive)	-2.86% (inactive)
N#Cc1c(SCC(=O)N2CCOCC2)nsc1SCC(=O)N1CCOCC1	97.7% (inactive)	97.2% (inactive)	11.5% (inactive)	85.7%	97.2%	-1.3% (inactive)	-3.02% (inactive)
